From ChEMBL document CHEMBL1151765, “Rational design of substituted diarylureas: a scaffold for binding to G-quadruplex motifs” (J Med Chem, 2008)
Active and inactive are the calls of the source. The calls are words filed in the database; no cut-off is given here.

What was measured:
[1] = Stabilization of d[AGAG3AG2GCGCTG3AG2AG3GCT] sequence of c-kit1 G-quadruplex DNA assessed as change in melting temperature at 1 uM by FRET assay
How it was run: (§1)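 Dual-labelled FAM/TAMRA oligos at 400nM in 60mM KCl potassium cacodylate buffer, pH 7.4, heated to 85 °C for 10 min, then cooled. Ligand added to 1µM; buffer alone as negative control. Excitation 450–495nm, emission read at 515–545nm every 0.5 °C from 30–100 °C. ΔTm is ligand Tm minus control Tm, from four experiments ± maximum sd; c-kit1 curves fitted to sigmoids.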

[2] = Stabilization of d[G3(T2AG3)3] sequence of F21T telomeric G-quadruplex DNA assessed as change in melting temperature at 1 uM by FRET assay
How it was run: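 Dual-labelled oligo (5′-FAM, 3′-TAMRA) at 400nM in FRET buffer (60mM KCl, K cacodylate, pH 7.4), heated to 85 °C for 10 min, cooled to room temperature. Ligand added from DMSO dilution. Excitation 450–495nm, emission 515–545nm, read every 0.5 °C from 30–100 °C. ΔTm from four experiments: averaged ligand Tm minus averaged buffer-control Tm, ± maximum sd.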

[3] = Stabilization of d[C3G3CG3CGCGAG3AG4AG2] sequence of c-kit2 G-quadruplex DNA assessed as change in melting temperature at 1 uM by FRET assay; how it was run: as §1
[4] = Stabilization of d[(TA)2GC(TA)2T6(TA)2]GC(TA)2 sequence of duplex DNA assessed as change in melting temperature at 1 uM by FRET assay; how it was run: as §1
MCF7 [5] = experiment: Cytotoxicity against human MCF7 cells after 96 hrs by SRB assay; assay type: functional, cell-based; conditions: MCF7, 96 h
A549 [6] = experiment: Cytotoxicity against human A549 cells after 96 hrs by SRB assay; assay type: functional, cell-based; conditions: A549, 96 h
[7] = Cytotoxicity against human WI38 cells after 96 hrs by SRB assay; assay type: cell-based; conditions: WI-38, 96 h
MCF7 [8] = experiment: Selectivity ratio of IC50 for human MCF7 cells to IC50 for human WI38 cells
A549 [9] = experiment: Selectivity ratio of IC50 for human A549 cells to IC50 for human WI38 cells
MCF7 [10] = experiment: Cytotoxicity against human MCF7 cells assessed as population doubling at 1 uM after 1 week […] relative to control; assay type: functional
How it was run: (§2)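 MCF7 cells (1×10^5) treated with sub-cytotoxic ligand concentrations for 1 week, biweekly dosing. Cells counted by haemocytometer; population doublings n = (log Pn – log P0)/log2. Values normalized to vehicle control (100%) ± sd, two independent concentrations per ligand.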

MCF7 [11] = experiment: Cytotoxicity against human MCF7 cells assessed as population doubling at 2 uM after 1 week […] relative to control; assay type: functional; how it was run: as §2
MCF7 [12] = experiment: Cytotoxicity against human MCF7 cells assessed as cell senescence at 1 uM after 1 week by beta-galactosidase assay; assay type: functional
MCF7 [13] = experiment: Cytotoxicity against human MCF7 cells assessed as cell senescence at 2 uM after 1 week by beta-galactosidase assay; assay type: functional
[14] = Stabilization of d[G3(T2AG3)3] sequence of F21T telomeric G-quadruplex DNA assessed as change in melting temperature at 1 uM by FRET assay relative to BRACO-19 in presence of calf thymus DNA
How it was run: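 F21T FRET melting with ligand at 1µM in the presence of calf thymus DNA competitor at increasing bp concentrations. Retained stabilization, from three experiments, normalized to the ligand's ΔTm with no competitor (100%) ± normalized sd.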

Homo sapiens = species: Homo sapiens; experiment: Binding affinity to biotin-labeled human telomeric d[AG3(T2AG3)3] sequence by surface plasmon resonance analysis
How it was run: (§3)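 Streptavidin chip with 5′-biotinylated DNA immobilized to 350-400 RU; blank reference flow cell. Run in 10mM HEPES, 100mM KCl, 3mM EDTA, P20 surfactant, pH 7.3, 25°C. Ligand 1nM to 10µM (from 20mM DMSO stock) injected at 50µl/min for 5–10 min to steady state, then 10 min buffer dissociation; glycine pH 2.0 regeneration between cycles.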

[15] = Binding affinity to biotin-labeled d[(AG3)2CGCTG3AG2AG3] sequence of c-kit1 G-quadruplex DNA by surface plasmon resonance analysis; how it was run: as §3
[16] = Binding affinity to biotin-labeled d[(CG3)2CGCGAG3AG4] sequence of c-kit2 G-quadruplex DNA by surface plasmon resonance analysis; how it was run: as §3
[17] = Binding affinity to biotin-labeled d[(AG3TG4)2A] sequence of c-myc G-quadruplex DNA by surface plasmon resonance analysis; how it was run: as §3
[18] = Binding affinity to biotin-labeled d[CGA2T2CGTCTC2GA2T2CG] sequence of duplex DNA by surface plasmon resonance analysis; how it was run: as §3
[19] = Selectivity ratio of equilibrium binding constant K for human telomeric d[AG3(T2AG3)3] sequence to equilibrium binding constant K for d[CGA2T2CGTCTC2GA2T2CG] sequence of duplex DNA
[20] = Selectivity ratio of equilibrium binding constant K for d[(AG3)2CGCTG3AG2AG3] sequence of c-kit1 G-quadruplex DNA to equilibrium binding constant K for d[CGA2T2CGTCTC2GA2T2CG] sequence of duplex DNA
[21] = Selectivity ratio of equilibrium binding constant K for d[(CG3)2CGCGAG3AG4] sequence of c-kit2 G-quadruplex DNA to equilibrium binding constant K for d[CGA2T2CGTCTC2GA2T2CG] sequence of duplex DNA
[22] = Selectivity ratio of equilibrium binding constant K for d[(AG3TG4)2A] sequence of c-myc G-quadruplex DNA to equilibrium binding constant K for d[CGA2T2CGTCTC2GA2T2CG] sequence of duplex DNA
[23] = biological target: T1, Telomerase reverse transcriptase (Homo sapiens, UniProt O14746); experiment: Inhibition of telomerase by TRAP-LIG assay
[24] = biological target: T1, Telomerase reverse transcriptase; experiment: Inhibition of telomerase at 50 uM by TRAP-LIG assay relative to control
MCF7 [25] = experiment: Cytotoxicity against human MCF7 cells assessed as population doubling at 3.50 uM after 1 week […] relative to control; assay type: functional; how it was run: as §2
MCF7 [26] = experiment: Cytotoxicity against human MCF7 cells assessed as population doubling at 7 uM after 1 week […] relative to control; assay type: functional; how it was run: as §2
MCF7 [27] = experiment: Cytotoxicity against human MCF7 cells assessed as cell senescence at 3.5 uM after 1 week by beta-galactosidase assay; assay type: functional
MCF7 [28] = experiment: Cytotoxicity against human MCF7 cells assessed as population doubling at 1.75 uM after 1 week […] relative to control; assay type: functional; how it was run: as §2
MCF7 [29] = experiment: Cytotoxicity against human MCF7 cells assessed as population doubling at 2.25 uM after 1 week […] relative to control; assay type: functional; how it was run: as §2
MCF7 [30] = experiment: Cytotoxicity against human MCF7 cells assessed as cell senescence at 1.75 uM after 1 week by beta-galactosidase assay; assay type: functional
MCF7 [31] = experiment: Cytotoxicity against human MCF7 cells assessed as cell senescence at 2.25 uM after 1 week by beta-galactosidase assay; assay type: functional

T1 sequence (O14746 whole entry): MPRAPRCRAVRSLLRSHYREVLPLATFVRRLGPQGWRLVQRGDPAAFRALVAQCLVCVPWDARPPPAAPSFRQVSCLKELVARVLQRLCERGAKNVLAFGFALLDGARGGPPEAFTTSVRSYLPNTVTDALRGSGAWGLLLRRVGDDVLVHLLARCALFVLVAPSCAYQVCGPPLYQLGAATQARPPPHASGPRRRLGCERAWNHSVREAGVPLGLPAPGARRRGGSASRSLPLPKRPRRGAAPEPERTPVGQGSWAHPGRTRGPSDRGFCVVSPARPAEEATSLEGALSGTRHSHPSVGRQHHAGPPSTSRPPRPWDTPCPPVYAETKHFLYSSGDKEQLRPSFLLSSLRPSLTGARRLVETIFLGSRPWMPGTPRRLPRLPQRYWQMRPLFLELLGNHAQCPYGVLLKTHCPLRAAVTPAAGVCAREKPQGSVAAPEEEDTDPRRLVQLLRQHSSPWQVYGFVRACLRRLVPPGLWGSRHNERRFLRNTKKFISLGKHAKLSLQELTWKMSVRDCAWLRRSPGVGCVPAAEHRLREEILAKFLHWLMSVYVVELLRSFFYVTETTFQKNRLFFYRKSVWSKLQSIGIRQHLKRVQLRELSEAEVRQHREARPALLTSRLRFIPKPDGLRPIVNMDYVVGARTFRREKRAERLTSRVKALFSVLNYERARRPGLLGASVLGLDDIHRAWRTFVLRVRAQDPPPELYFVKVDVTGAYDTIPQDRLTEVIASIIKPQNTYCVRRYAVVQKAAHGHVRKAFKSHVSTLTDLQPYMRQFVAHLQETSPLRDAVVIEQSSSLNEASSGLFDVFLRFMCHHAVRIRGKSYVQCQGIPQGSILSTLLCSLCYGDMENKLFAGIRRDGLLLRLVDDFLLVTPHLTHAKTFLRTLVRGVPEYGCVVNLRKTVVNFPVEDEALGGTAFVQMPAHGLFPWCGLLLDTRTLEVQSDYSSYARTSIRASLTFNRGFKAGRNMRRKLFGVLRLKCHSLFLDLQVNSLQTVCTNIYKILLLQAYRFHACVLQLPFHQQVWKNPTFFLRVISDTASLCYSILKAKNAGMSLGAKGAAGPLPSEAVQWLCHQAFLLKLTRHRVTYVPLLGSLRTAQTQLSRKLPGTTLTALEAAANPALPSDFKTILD

Work on `O=C(CCN1CCCC1)Nc1cccc(NC(=O)c2ccc(NC(=O)Nc3ccc(C(=O)Nc4cccc(NC(=O)CCN5CCCC5)c4)cc3)cc2)c1` yielded a change in melting temperature (ΔTm) [1] of 0.5 °C, a change in melting temperature (ΔTm) [2] of 5.1 °C and a change in melting temperature (ΔTm) [3] of 7.5 °C. The change in melting temperature (ΔTm) [4] was 4.9 °C, the IC50 (MCF7 [5]) was 3.2 µM and the IC50 (A549 [6]) was 4.3 µM. The IC50 [7] was over 50 µM, the Ratio IC50 (MCF7 [8]) was 15.6 and the Ratio IC50 (A549 [9]) was 11.6. It also gave an Activity (MCF7 [10]) of 82.9%, an Activity (MCF7 [11]) of 44% and an Activity (MCF7 [12]) of 3%. The Activity (MCF7 [13]) was 4.1%.

With `O=C(CCCN1CCCC1)Nc1ccc(NC(=O)c2cccc(NC(=O)Nc3cccc(C(=O)Nc4ccc(NC(=O)CCCN5CCCC5)cc4)c3)c2)cc1` the change in melting temperature (ΔTm) [1] was 10.1 °C, the change in melting temperature (ΔTm) [2] was 12 °C and the change in melting temperature (ΔTm) [3] was 17.1 °C. For the same molecule, the Activity [14] was “Active”, the KA (Homo sapiens) was 0.4 ×10⁶ /M and the KA [15] was 0.4 ×10⁶ /M. It also gave a KA [16] of 3.1 ×10⁶ /M, a KA [17] of 0.9 ×10⁶ /M and a KA [18] of under 1 ×10³ /M. For the same molecule, the Selectivity ratio [19] was over 400, the Selectivity ratio [20] was over 400 and the Selectivity ratio [21] was over 400. For the same molecule, the Selectivity ratio [22] was over 400, the EC50 [23] was over 50 µM and the inhibition [24] was 36%. For the same molecule, the IC50 (MCF7 [5]) was 11.1 µM, the IC50 (A549 [6]) was over 50 µM and the IC50 [7] was over 50 µM. For the same molecule, the “Ratio IC50” value (A549 [9]) was 1, the Activity (MCF7 [25]) was 96% and the Activity (MCF7 [26]) was 81.5%. It also gave an Activity (MCF7 [27]) of 1.6%.

Work on `O=C(CCN1CCCC1)Nc1ccc(NC(=O)c2cccc(NC(=O)Nc3cccc(C(=O)Nc4ccc(NC(=O)CCN5CCCC5)cc4)c3)c2)cc1` yielded a change in melting temperature (ΔTm) [1] of 10.2 °C, a change in melting temperature (ΔTm) [2] of 13.5 °C and a change in melting temperature (ΔTm) [3] of 18.7 °C. The change in melting temperature (ΔTm) [4] was 0.4 °C, the Activity [14] was “Active” and the KA (Homo sapiens) was 1.1 ×10⁶ /M. The KA [15] was 1.4 ×10⁶ /M, the KA [16] was 5 ×10⁶ /M and the KA [17] was 2.1 ×10⁶ /M. It also gave a KA [18] of under 1 ×10³ /M, a Selectivity ratio [19] of over 400 and a Selectivity ratio [20] of over 400. The Selectivity ratio [21] was over 400, the Selectivity ratio [22] was over 400 and the EC50 [23] was over 50 µM. It also gave an inhibition [24] of 6%, an IC50 (MCF7 [5]) of 2.6 µM and an IC50 (A549 [6]) of 5.3 µM. The IC50 [7] was 7.5 µM, the Activity (MCF7 [10]) was 110.4% and the Activity (MCF7 [28]) was 109.6%. The Activity (MCF7 [29]) was 66.5%, the Activity (MCF7 [30]) was 3.1% and the Activity (MCF7 [31]) was 2.4%.
